Data published in ChEMBL document CHEMBL1765012, “Novel interactions of fluorinated nucleotide derivatives targeting orotidine 5'-monophosphate decarboxylase” (J Med Chem, 2011).
pIC50, pKi: −log10 of the molar value. Activity calls are given as the source filed them. The rule behind the calls is not given here.

Legend:
[1] = target: Orotidine 5'-phosphate decarboxylase (Methanobacterium thermoautotrophicum) (UniProt O26232); assay: Covalent binding affinity to Methanobacterium thermoautotrophicum 5'-monophosphate decarboxylase by mass spectroscopy analysis; conditions: Methanothermobacter thermautotrophicus
Orotidine 5'-phosphate decarboxylase (Methanobacterium thermoautotrophicum), sequence (O26232 whole entry, looked up): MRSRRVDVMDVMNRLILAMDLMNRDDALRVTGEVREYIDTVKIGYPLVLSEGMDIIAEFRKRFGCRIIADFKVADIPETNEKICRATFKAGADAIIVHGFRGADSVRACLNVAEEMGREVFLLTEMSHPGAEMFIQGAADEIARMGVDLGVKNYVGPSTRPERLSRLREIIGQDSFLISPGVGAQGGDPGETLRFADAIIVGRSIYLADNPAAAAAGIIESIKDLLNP
Summary of the method: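 Mt ODCase incubated overnight at room temperature with inhibitor (25 mM, in the dark; or 388 mM with 200 μM enzyme) in 50 mM Tris pH 7.5, 20 mM DTT, 40 mM NaCl. Enzyme mass measured by mass spectrometry against an inhibitor-free control; covalent adduct taken from a mass increase over native enzyme.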

Plasmodium falciparum = assay: Antimalarial activity against Plasmodium falciparum 3D7; format: functional, organism-based
[2] = Cytotoxicity against human OCI-AML1 cells; format: functional, cell-based
CHO = assay: Cytotoxicity against CHO cells; format: cell-based; conditions: Cricetulus griseus
[3] = target: Orotidine 5'-phosphate decarboxylase (Methanobacterium thermoautotrophicum, UniProt O26232); assay: Irreversible inhibition of Methanobacterium thermoautotrophicum 5'-monophosphate decarboxylase
Orotidine 5'-phosphate decarboxylase, sequence (O26232 whole entry): as the sequence (O26232 whole entry, looked up) above

Row | SMILES | Activity [1] | pIC50 (Plasmodium falciparum) | pIC50 [2] | pIC50 (CHO) | pKi [3]
1 | O=c1cc(I)n([C@@H]2O[C@H](CP(=O)(O)O)[C@@H](O)[C@H]2F)c(=O)[nH]1 | Active | – | – | – | –
2 | NC(=O)c1cc(=O)[nH]c(=O)n1[C@@H]1O[C@H](CO)[C@@H](O)[C@H]1F | – | < 2.70 | < 4.30 | < 3.00 | –
3 | [N-]=[N+]=Nc1cc(=O)[nH]c(=O)n1[C@@H]1O[C@H](CO)[C@@H](O)[C@H]1F | – | < 3.00 | < 4.30 | < 2.70 | –
4 | N#Cc1cc(=O)[nH]c(=O)n1[C@@H]1O[C@H](CO)[C@@H](O)[C@H]1F | – | < 3.00 | < 4.30 | < 3.22 | –
5 | N#Cc1cn([C@@H]2O[C@H](CO)[C@@H](O)[C@H]2F)c(=O)[nH]c1=O | – | 2.96 | < 4.30 | < 3.00 | –
6 | O=c1cc(I)n([C@@H]2O[C@H](CO)[C@@H](O)[C@H]2F)c(=O)[nH]1 | – | < 2.22 | < 4.30 | 2.87 | –
7 | [N-]=[N+]=Nc1cc(=O)[nH]c(=O)n1[C@@H]1O[C@H](COP(=O)(O)O)[C@@H](O)[C@H]1F | Active | – | – | – | 2.92
